According to PMC9426400 (Hepatology Communications, 2022):
Read-outs that look alike come from different tables or passages of the source. Blank lines part the entries; values can stand above or below the compound they belong to.

Tests used:
[1] = system: LX2 human hepatic stellate cell line; experiment: LX2 collagen assay; assay type: cell-based; conditions: LX-2, read-out: EC50, inhibition of collagen production
[2] = system: FFD-fed dyslipidemic Sprague Dawley rats; experiment: Dyslipidemic rat model; assay type: in vivo; conditions: for Dose in ACCi combination with significantly reduced hepatic Apoc3 expression: relative to both vehicle and ACCi alone; for Dose inducing PPAR target genes in eWAT: epidydimal white adipose tissue
Method in brief: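 Sprague Dawley rats fed FFD plus 4.03% sugar water (2.3% fructose, 1.7% glucose) for 28 days, across three studies. PPAR or THRβ agonists started Day 7 and ACCi Day 14. Circulating TG on Day 22 (serum Study 2, plasma Studies 3–4; n = 5–10/group). Terminal liver TG was taken fed, 8 h post-dose. Liver and eWAT gene expression measured. Nonparametric statistics, p ≤ 0.05.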

Huh7 cells = experiment: FAO assay in Huh7 cells; assay type: cell-based, human; conditions: for EC50: Homo sapiens; for FAO induction (times): 14C-OA, monotherapy; for Stimulation of FAO: at the concentrations tested
subjects with NASH = conditions: cited from earlier work
FFD-fed C57BL/6 mice = experiment: FFD mouse model of early NASH; assay type: in vivo
rat PPARδ = molecular target: T1, rat PPARδ (Rattus norvegicus, UniProt Q62879); experiment: PPAR luciferase reporter assay, rat PPARδ; assay type: cell-based
T1 sequence (Q62879 1-440): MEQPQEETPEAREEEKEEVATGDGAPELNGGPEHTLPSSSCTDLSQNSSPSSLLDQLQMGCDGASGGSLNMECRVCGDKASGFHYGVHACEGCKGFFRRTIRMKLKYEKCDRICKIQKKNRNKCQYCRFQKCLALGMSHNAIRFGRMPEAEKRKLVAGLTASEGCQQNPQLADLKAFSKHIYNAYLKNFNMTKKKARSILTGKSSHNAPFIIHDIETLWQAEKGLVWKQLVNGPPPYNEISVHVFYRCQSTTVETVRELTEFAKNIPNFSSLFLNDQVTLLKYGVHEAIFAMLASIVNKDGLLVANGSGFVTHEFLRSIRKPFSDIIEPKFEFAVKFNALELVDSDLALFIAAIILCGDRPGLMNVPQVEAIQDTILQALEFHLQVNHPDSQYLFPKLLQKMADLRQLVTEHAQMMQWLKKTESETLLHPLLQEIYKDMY

FAO = FAO assay validation with CPT1 inhibitor etomoxir; assay type: cell-based; conditions: read-out: EC50, block of FAO
[3] = Study 2, combination with ACCi 30 mg/kg, 15 mg/kg Feno, 30 mg/kg Ela
[4] = Huh-7, read-out: FAO EC50, Huh7 cells, 14C-OA, monotherapy

SMILES: COc1ccccc1[C@H](Cn1c(=O)n(C(C)(C)C(=O)O)c(=O)c2c(C)c(-c3ncco3)sc21)OC1CCOCC1 [FIR, Firsocostat]
Reduction in relative liver TG (subjects with NASH; subjects with NASH): 30% | EC50 (Huh7 cells; Huh-7, read-out: FAO EC50, Huh7 cells, 14C-OA tracer): 32.7 nM | EC50 (Huh7 cells; Huh-7, read-out: FAO EC50, Huh7 cells, 14C-PA tracer): 16.6 nM

SMILES: CC(C)OC(=O)C(C)(C)Oc1ccc(C(=O)c2ccc(Cl)cc2)cc1 [Feno, fenofibrate]
Liver total cholesterol content reduction (FFD-fed C57BL/6 mice; Feno^high (150 mg/kg) monotherapy): 57% | Liver total cholesterol content reduction (FFD-fed C57BL/6 mice; Feno^low (50 mg/kg) monotherapy): 49% | Liver TG reduction compared with vehicle [2, 3]: 58% | Dose in ACCi combination with significantly reduced hepatic Apoc3 expression [2]: ≥ 5 mg/kg

SMILES: CC(C)(Oc1ccc(C(=O)c2ccc(Cl)cc2)cc1)C(=O)O [Fenofibric acid]
Activity in the FAO assay (Huh7 cells; Huh7 cells, up to a concentration of 100 μM): not active

SMILES: CC(C)c1cc(Oc2c(Cl)cc(-n3nc(C#N)c(=O)[nH]c3=O)cc2Cl)n[nH]c1=O [Res, Resmetirom]
Liver TG reduction compared with vehicle ([2]; Study 4, 1 mg/kg Res in combination with ACCi 30 mg/kg): 83% | Liver TG reduction compared with vehicle ([2]; Study 4, 3 mg/kg Res in combination with ACCi 30 mg/kg): 88% | Liver TG in combination with ACCi relative to ACCi alone ([2]; dyslipidemic rats, combined with ACCi 30 mg/kg): lowered liver TG relative to ACCi alone | Circulating TG reduction vs. vehicle ([2]; dyslipidemic rats, monotherapy, 3 mg/kg, after 1 week): 50% | Dose in ACCi combination with significantly reduced hepatic Apoc3 expression [2]: 3 mg/kg | NASH resolution (share of subjects) (subjects with NASH; vs. 6.5% placebo): 27.4% | EC50 (Huh7 cells; [4]): 46000 nM | FAO induction (times) (Huh7 cells; Huh7 cells): 1.6 times

SMILES: CCO[C@H](COc1ccc(C(F)(F)F)cc1)CSc1ccc(OCC(=O)O)c(C)c1 [Sela, seladelpar]
Dose inducing PPAR target genes in eWAT ([2]; dyslipidemic rats): 15 mg/kg | Dose in ACCi combination with significantly reduced hepatic Apoc3 expression [2]: 15 mg/kg | NASH resolution (share of subjects) (subjects with NASH; over 52 weeks, vs. 8% placebo): 26% | Stimulation of FAO (Huh7 cells; Huh7 cells): did not stimulate FAO

SMILES: CCc1ccc(CCOc2ccc(CC3SC(=O)NC3=O)cc2)nc1 (centres unmarked) [pioglitazone]
NASH resolution (share of subjects) (subjects with NASH; vs. 21% placebo): 47%

Second part, led by results:

EC50 [1]: ~2000 nM | EC50 (Huh7 cells; [4]): 10300 nM
SMILES: CSc1ccc(C(=O)/C=C/c2cc(C)c(OC(C)(C)C(=O)O)c(C)c2)cc1 [Ela, elafibranor]
Liver TG reduction compared with vehicle [2, 3]: 76% | Dose in ACCi combination with significantly reduced hepatic Apoc3 expression [2]: ≥ 3 mg/kg | FAO induction (times) (Huh7 cells; Huh7 cells): 1.4 times

Activation of rat PPARδ (rat PPARδ): did not activate rat PPARδ
SMILES: O=C(O)CCCc1cc2cc(Cl)ccc2n1S(=O)(=O)c1ccc2ncsc2c1 [Lani, lanifibranor]
NASH resolution (share of subjects) (subjects with NASH; over 24 weeks, vs. 19% placebo): 45% | Fibrosis regression (share of subjects) (subjects with NASH; over 24 weeks, vs. 24% placebo): 42% | Stimulation of FAO (Huh7 cells; Huh7 cells): did not stimulate FAO

EC50 (Huh7 cells; [4]): 51500 nM
SMILES: CCO[C@@H](Cc1ccc(OCCn2c(C)ccc2-c2ccc(SC)cc2)cc1)C(=O)O [Saro, saroglitazar]
Dose inducing PPAR target genes in eWAT ([2]; dyslipidemic rats): 3 mg/kg | Dose in ACCi combination with significantly reduced hepatic Apoc3 expression [2]: ≥ 0.3 mg/kg | FAO induction (times) (Huh7 cells; Huh7 cells): 3.6 times

EC50 (FAO): 136 nM
SMILES: CCOC(=O)[C@@]1(CCCCCCOc2ccc(Cl)cc2)CO1 [etomoxir]
